Laboratory results reported in ChEMBL document CHEMBL1126822, “7 alpha-Methyl- and 11 beta-ethoxy-substitution of [125I]-16 alpha-iodoestradiol: effect on estrogen receptor-mediated target tissue uptake” (J Med Chem, 1993).

Columns and labels:
Format in all cases: ADME, organism-based
Settings in all cases: in vivo
Rattus norvegicus [1] = test: Tissue uptake (brain) of [125I]- after administration of [125I]-labeled compound to immature female rats (n=4) in the absence of 60 microg coinjected estradiol after 2 hours
Method in brief: (§1)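 Immature female Fischer rats, 24 days old, 55-60 g, unanesthetized in retention cages, given HPLC-purified 125I-labeled steroid (3 μCi, 111 kBq) via lateral tail vein in 200 μL of 9% ethanol-saline with 1% Tween-80. The blocking group was coinjected with 60 μg unlabeled estradiol and sampled at 1 h. Animals were killed under ether at 0.5-24 h. Tissues were KCl-washed, blotted, weighed and gamma-counted. Results are % ID/g, with variation as small-sample-corrected %CV.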

Rattus norvegicus [2] = test: Tissue uptake (blood) of [125I]- after administration of [125I]-labeled compound to immature female rats (n=4) in the absence of 60 microg coinjected estradiol after 5 hours; method in brief: as §1
Rattus norvegicus [3] = test: Tissue uptake (brain) of [125I]- after administration of [125I]-labeled compound to immature female rats (n=4) in the absence of 60 microg coinjected estradiol after 5 hours; method in brief: as §1
Rattus norvegicus [4] = test: Tissue uptake (brain) of [125I]- after administration of [125I]-labeled compound to immature female rats (n=3) in the presence of 60 microg coinjected estradiol after 1 hour; method in brief: as §1
Rattus norvegicus [5] = test: Tissue uptake (brain) of [125I]- after administration of [125I]-labeled compound to immature female rats (n=3) in the absence of 60 microg coinjected estradiol after 24 hours; method in brief: as §1
Rattus norvegicus [6] = test: Tissue uptake (brain) of [125I]- after administration of [125I]-labeled compound to immature female rats (n=5) in the absence of 60 microg coinjected estradiol after 1 hour; method in brief: as §1
Rattus norvegicus [7] = test: Tissue uptake (blood) of [125I]- after administration of [125I]-labeled compound to immature female rats (n=3) in the absence of 60 microg coinjected estradiol after 24 hours; method in brief: as §1
Rattus norvegicus [8] = test: Tissue uptake (blood) of [125I]- after administration of [125I]-labeled compound to immature female rats (n=4) in the absence of 60 microg coinjected estradiol. (5 hours after injection) (% coefficient of variation); method in brief: as §1
Rattus norvegicus [9] = test: Tissue uptake (plasma) of [125I]- after administration of [125I]-labeled compound to immature female rats (n=3) in the presence of 60 microg coinjected estradiol after 1 hour; method in brief: as §1
Rattus norvegicus [10] = test: Tissue uptake (plasma) of [125I]- after administration of [125I]-labeled compound to immature female rats (n=4) in the absence of 60 microg coinjected estradiol after 2 hours; method in brief: as §1
Rattus norvegicus [11] = test: Tissue uptake (plasma) of [125I]- after administration of [125I]-labeled compound to immature female rats (n=4) in the absence of 60 microg coinjected estradiol after 5 hours
Method in brief: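 Immature female Fischer rats, 24 days old, 55-60 g, unanesthetized in retention cages, got HPLC-purified n.c.a. 125I-labeled steroid (3 μCi, 111 kBq) by lateral tail vein. Dose was given in 200 μL saline with 9% ethanol and 1% Tween-80. Deep ether anesthesia, axillary artery cut; tissues KCl-washed, blotted, weighed, gamma-counted as % ID/g; variation as small-sample-corrected %CV.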

ID/g (Rattus norvegicus [1]) [%]	ID/g (Rattus norvegicus [2]) [%]	ID/g (Rattus norvegicus [3]) [%]	ID/g (Rattus norvegicus [4]) [%]	ID/g (Rattus norvegicus [5]) [%]	ID/g (Rattus norvegicus [6]) [%]	ID/g (Rattus norvegicus [7]) [%]	ID/g (Rattus norvegicus [8]) [%]	ID/g (Rattus norvegicus [9]) [%]	ID/g (Rattus norvegicus [10]) [%]	ID/g (Rattus norvegicus [11]) [%]	Structure (SMILES)
0.25	0.7	0.14	0.42	0.04	0.39	0.17					CCO[C@H]1C[C@]2(C)[C@@H](O)[C@H](I)C[C@H]2[C@@H]2CCc3cc(O)ccc3[C@H]21
							0.28	0.51	0.49	0.41	C[C@@H]1Cc2cc(O)ccc2[C@H]2CC[C@]3(C)[C@@H](O)[C@H](I)C[C@H]3[C@H]12
